The nature of assay [1]: Antifungal activity against Madurella mycetomatis isolate 50 by XTT assay. The class given is functional. The procedure, abridged: (§1)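 Ketoconazole, caspofungin and anidulafungin diluted in DMSO, micafungin in normal saline. Viability read by XTT reduction. MIC is the first concentration giving >80% spectrophotometric reduction. Done independently in triplicate.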
On the technique in general: Tetrazolium assays rely on reduction of a dye to a coloured formazan, in cell work by metabolically active cells.

A short description of assay [2]: Antifungal activity against Madurella mycetomatis isolate 68 by XTT assay. The class given is functional. The method in brief:
as §1

A short description of assay [3]: Antifungal activity against Madurella mycetomatis isolate 55 by XTT assay. The class given is functional. The method in brief: as §1
Assay [4] in a line: Antifungal activity against Madurella mycetomatis isolate 43 by XTT assay. The class given is functional. The method in brief:
as §1

A short description of assay [5]: Antifungal activity against Madurella mycetomatis isolate 35 by XTT assay. In kind it is functional. The procedure, abridged:
as §1

A short description of assay [6]: Antifungal activity against Madurella mycetomatis isolate 54 by XTT assay. The class given is functional. The procedure, abridged:
as §1

Assay [7] is described as follows: Antifungal activity against Madurella mycetomatis isolate 36 by XTT assay. The class given is functional. The method in brief:
as §1

The nature of assay [8]: Antifungal activity against Madurella mycetomatis isolate 49 by XTT assay. In kind it is functional. The procedure, abridged: as §1
A short description of assay [9]: Antifungal activity against Madurella mycetomatis isolate 64 by XTT assay. The class given is functional. The procedure, abridged:
as §1

A short description of assay [10]: Antifungal activity against Madurella mycetomatis isolate 31 by XTT assay. In kind it is functional. The method in brief:
as §1

The nature of assay [11]: Antifungal activity against Madurella mycetomatis isolate 73 by XTT assay. In kind it is functional. The method in brief:
as §1

The nature of assay [12]: Antifungal activity against Madurella mycetomatis isolate 46 by XTT assay. The class given is functional. The procedure, abridged:
as §1

Assay [13] can be described thus: Antifungal activity against Madurella mycetomatis isolate 52 by XTT assay. In kind it is functional. The procedure, abridged: as §1
Assay [14] in a line: Antifungal activity against Madurella mycetomatis isolate 39 by XTT assay. The class given is functional. The procedure, abridged:
as §1

Assay [15] in a line: Antifungal activity against Madurella mycetomatis isolate 41 by XTT assay. The class given is functional. The procedure, abridged: as §1
Assay [16] in a line: Antifungal activity against Madurella mycetomatis isolate 83 by XTT assay. The class given is functional. The procedure, abridged:
as §1

Assay [17] in a line: Antifungal activity against Madurella mycetomatis isolate 45 by XTT assay. The class given is functional. The method in brief:
as §1

Assay [18] deals with Aspergillus fumigatus. The assay is described as follows: Antifungal activity against Aspergillus fumigatus ATCC 204305 by XTT assay. The class given is functional. Conditions: for minimal effective concentration: read-out: MEC. The procedure, abridged:
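XTT viability assay in RPMI, run independently in triplicate, with a conidial inoculum. Twofold dilutions from 0.007 to 128 mg/liter for echinocandins and 0.016 to 16 mg/liter for KTZ. Drugs dissolved in DMSO, except micafungin in normal saline. MIC is the first concentration giving more than 80% spectrophotometric reduction. MEC is the first concentration with altered growth.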

In assay [19] the test system is Aspergillus fumigatus. Kind of assay: Inhibition of beta-1,3-D-glucan synthesis in Aspergillus fumigatus ATCC 204305 after 48 hrs by […] assay. The class given is functional, organism-based. The procedure, abridged:
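A conidial suspension in RPMI was exposed to drug in tubes for 48 h. Mycelium was freeze-dried, taken up in 1 M NaOH, probe-sonicated for 15 s and held at 52°C for 30 min. Glucan was measured by aniline blue fluorescence with curdlan as standard, then corrected to viable cells by XTT. Results are means with standard deviation.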

For a further assay, the system named is Madurella mycetomatis. The assay is described as follows: Inhibition of beta-1,3-D-glucan synthesis in Madurella mycetomatis isolate 55 after 7 days by […] assay. In kind it is functional. The method in brief: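 A hyphal suspension in RPMI was exposed to drug in tubes for 7 days at 37°C. Mycelium was freeze-dried, taken up in 1 M NaOH, probe-sonicated for 15 s and held at 52°C for 30 min. Glucan was measured by aniline blue fluorescence with curdlan as standard, then scaled to viable cells from XTT relative to growth control. Results are means with standard deviation.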

In brackets after ≈: the same amount, converted by molar mass. Activity calls are given as the source filed them. Numbered stars: 1 amine (or outer) side, 2 acyl side, 3 side chain; on linkers, the order of the positions; unused ones are H or OH. Bridge positions count the residues as written; N and C are the ends. Square brackets hold non-standard residues; d marks the D form. Peptide text beside a SMILES is read from it. * marks the point of attachment. hTyr(3S-OH,4S-OH,3'-OSO3H) = N[C@H](C(=O)O)[C@H](O)[C@@H](O)c1ccc(O)c(OS(=O)(=O)O)c1; pTerphenylCO(4''-OnC5H11) = CCCCCOc1ccc(-c2ccc(-c3ccc(C(=O)*)cc3)cc2)cc1; Orn(4R-OH,5R-OH) = O=C([C@H](C[C@@H](O)[C@@H](O)N[*:3])N[*:1])[*:2]; hTyr(3S-OH,4S-OH) = N[C@H](C(=O)O)[C@H](O)[C@@H](O)c1ccc(O)cc1; Pro(3S-OH,4S-Me) = C[C@H]1CN[C@H](C(=O)O)[C@H]1O; X1 = CCCCCOc1ccc(-c2cc(-c3ccc(C(=O)*)cc3)no2)cc1; Gln(3R-OH) = NC(=O)C[C@@H](O)[C@H](N)C(=O)O; Hyp = O=C(O)[C@@H]1C[C@@H](O)CN1 Some results are limits rather than exact numbers.

We go through four molecules from ChEMBL document CHEMBL1671690, “Madurella mycetomatis is not susceptible to the echinocandin class of antifungal agents” (2010).

On to `CC(=O)N1CCN(c2ccc(OCC3COC(Cn4ccnc4)(c4ccc(Cl)cc4Cl)O3)cc2)CC1` (configuration not stated), for which the MIC (as a rule, the smallest concentration in the dilution series that meets the test's criterion for growth inhibition) stood at 0.063 µg/mL (≈ 0.119 µM) in assay [1]; 0.125 µg/mL (≈ 0.235 µM) in assay [2]; 0.25 µg/mL (≈ 0.47 µM) in assay [3]; 0.063 µg/mL (≈ 0.119 µM) in assay [4]; 1 µg/mL (≈ 1.88 µM) in [5]; 0.031 µg/mL (≈ 0.0583 µM) in [6]. In addition, the MIC in [7] is 0.063 µg/mL (≈ 0.119 µM); in assay [8], 0.031 µg/mL (≈ 0.0583 µM); in assay [9], 0.063 µg/mL (≈ 0.119 µM); in assay [10], 0.063 µg/mL (≈ 0.119 µM); in assay [11] it was 0.063 µg/mL (≈ 0.119 µM); in [12], 0.016 µg/mL (≈ 0.0301 µM). Further, the MIC in assay [13] was 0.25 µg/mL (≈ 0.47 µM); in assay [14], 0.031 µg/mL (≈ 0.0583 µM); in [15], 0.125 µg/mL (≈ 0.235 µM); in assay [16] it was 0.125 µg/mL (≈ 0.235 µM); in assay [17] it was 0.25 µg/mL (≈ 0.47 µM).

For `CCCCCOc1ccc(-c2ccc(-c3ccc(C(=O)N[C@H]4C[C@@H](O)[C@@H](O)NC(=O)[C@@H]5[C@@H](O)[C@@H](C)CN5C(=O)[C@H]([C@@H](C)O)NC(=O)[C@H]([C@H](O)[C@@H](O)c5ccc(O)cc5)NC(=O)[C@@H]5C[C@@H](O)CN5C(=O)[C@H]([C@@H](C)O)NC4=O)cc3)cc2)cc1` [ANIDULAFUNGIN] ({pTerphenylCO(4''-OnC5H11)}-[Orn(4R-OH,5R-OH)]T[Hyp][hTyr(3S-OH,4S-OH)]T[Pro(3S-OH,4S-Me)]; lactam 1-C), the MIC in assay [1], in assay [2], in assay [3], in assay [4], in assay [5] and in assay [6] was more than 128 µg/mL in each case. Besides, the MIC (in the assay with Aspergillus fumigatus [18]; in [7]; in [8]; in assay [9]; in assay [10]; in [11]) was more than 128 µg/mL in each case. The MIC is more than 128 µg/mL in [12]; more than 128 µg/mL in [13]; more than 128 µg/mL in assay [14]; 0.5 µg/mL (≈ 0.438 µM) in [15]; more than 128 µg/mL in assay [16]; more than 128 µg/mL in assay [17]. The minimal effective concentration with Aspergillus fumigatus [18] is less than 0.007 µg/mL. Moreover, the inhibition entry in the assay with Aspergillus fumigatus [19] and in the assay on Madurella mycetomatis was “inactive” throughout.

`CC[C@H](C)C[C@H](C)CCCCCCCCC(=O)N[C@H]1C[C@@H](O)[C@@H](NCCN)NC(=O)[C@@H]2[C@@H](O)CCN2C(=O)[C@H]([C@H](O)CCN)NC(=O)[C@H]([C@H](O)[C@@H](O)c2ccc(O)cc2)NC(=O)[C@@H]2C[C@@H](O)CN2C(=O)[C@H]([C@@H](C)O)NC1=O` [CASPOFUNGIN]: the MIC was 128 µg/mL (≈ 117 µM) in assay [1]; 64 µg/mL (≈ 58.5 µM) in [2]; 128 µg/mL (≈ 117 µM) in assay [3]; 128 µg/mL (≈ 117 µM) in [4]; 128 µg/mL (≈ 117 µM) in assay [5]; 64 µg/mL (≈ 58.5 µM) in [6]. The MIC in the assay with Aspergillus fumigatus [18] is 128 µg/mL (≈ 117 µM); in assay [7] it was 128 µg/mL (≈ 117 µM); in assay [8], 32 µg/mL (≈ 29.3 µM); in assay [9], 64 µg/mL (≈ 58.5 µM); in assay [10] it was 64 µg/mL (≈ 58.5 µM); in assay [11], 64 µg/mL (≈ 58.5 µM). Also, the MIC in assay [12] was 64 µg/mL (≈ 58.5 µM); in [13] it was 128 µg/mL (≈ 117 µM); in [14], 64 µg/mL (≈ 58.5 µM); in assay [15] it was 16 µg/mL (≈ 14.6 µM); in assay [16], 128 µg/mL (≈ 117 µM); in assay [17] it was 64 µg/mL (≈ 58.5 µM). Besides, in the assay on Aspergillus fumigatus [18], the minimal effective concentration was determined as 0.125 µg/mL. For the same molecule, in the assay with Madurella mycetomatis, the inhibition result was “inactive”.

In the case of `CCCCCOc1ccc(-c2cc(-c3ccc(C(=O)N[C@H]4C[C@@H](O)[C@@H](O)NC(=O)[C@@H]5[C@@H](O)[C@@H](C)CN5C(=O)[C@H]([C@H](O)CC(N)=O)NC(=O)[C@H]([C@H](O)[C@@H](O)c5ccc(O)c(OS(=O)(=O)O)c5)NC(=O)[C@@H]5C[C@@H](O)CN5C(=O)[C@H]([C@@H](C)O)NC4=O)cc3)no2)cc1` [MICAFUNGIN] (X1-[Orn(4R-OH,5R-OH)]T[Hyp][hTyr(3S-OH,4S-OH,3'-OSO3H)][Gln(3R-OH)][Pro(3S-OH,4S-Me)]; lactam 1-C), the MIC is more than 128 µg/mL in [1]; more than 128 µg/mL in assay [2]; more than 128 µg/mL in assay [3]; 128 µg/mL (≈ 101 µM) in assay [4]; more than 128 µg/mL in [5]; more than 128 µg/mL in assay [6]. The MIC in [7], in assay [8], in [9], in [10], in assay [11] and in assay [12] was more than 128 µg/mL each time. Also, the MIC was more than 128 µg/mL in [13]; more than 128 µg/mL in assay [14]; 8 µg/mL (≈ 6.3 µM) in assay [15]; 128 µg/mL (≈ 101 µM) in assay [16]; more than 128 µg/mL in assay [17]. The inhibition result with Aspergillus fumigatus [19] and in the assay with Madurella mycetomatis was “inactive” throughout.
